MrgX1 ag: agonists of human MrgX1 receptor, primary screen, HEK293 cells, Fluo-4 calcium flux; Mas-related G-protein coupled receptor member X1 (Homo sapiens), Q96LB2; Fluo-4 calcium fluorescence, agonist mode; active compounds read high; B-score at 10 µM; 310,000 tested, 0.44% active; AID 588627, 2011;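 active = calcium response B-score plate-corrected fluorescence ratio at least 3 library SD, with starting fluorescence B-score inside 5 SD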
Target sequence (Q96LB2 whole entry, looked up): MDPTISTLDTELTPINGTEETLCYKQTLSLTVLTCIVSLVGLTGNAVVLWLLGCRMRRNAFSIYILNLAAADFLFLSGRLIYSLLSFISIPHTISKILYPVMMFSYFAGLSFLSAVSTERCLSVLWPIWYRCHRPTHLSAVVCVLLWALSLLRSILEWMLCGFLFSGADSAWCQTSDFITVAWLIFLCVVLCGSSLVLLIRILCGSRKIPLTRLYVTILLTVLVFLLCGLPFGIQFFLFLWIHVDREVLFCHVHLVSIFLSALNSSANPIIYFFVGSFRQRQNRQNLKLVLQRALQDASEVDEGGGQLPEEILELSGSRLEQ
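Assay system: MrgX1-expressing HEK293 cells / Amount: fifteen thousand cells per well / Doses: test compound in the initial addition of three / Timing: cells plated overnight, dye loaded 0.5 h 37 °C, 0.5 h room temperature / Technique: kinetic calcium dye fluorescence, Fluo-4 NW / Control set: positive and negative controls per plate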
RGS4 act: RGS4 potentiators or activators, primary screen, cell-based, HEK293 M3R inducible RGS4, calcium flux; AID 463111, 2010; B-score at 10 µM; carbachol calcium flux Fluo4; active compounds read low; 310,000 tested, 0.92% active;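 active = B-score of the integrated calcium signal more than 4 SD below the library mean, with starting fluorescence not abnormally high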;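 note: negative B-score means reduced calcium response which marks RGS4 activation or potentiation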
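test system = M3R-expressing HEK293 line, RGS4 induced by doxycycline | probe or stimulus = carbachol at ECmax as muscarinic agonist stimulus | timing = dye loading 30 min 37 °C, buffer rest 30 min RT | signal = calcium dye Fluo4 fluorescence | evaluation = B score from integrated fluorescence ratio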
RGS4 block: RGS4 inhibitors, primary screen, cell-based, HEK293 M3R inducible RGS4, calcium flux; Regulator of G-protein signaling 4 (Homo sapiens), P49798; Fluo-4 calcium flux; active compounds read high; triggered by carbachol at its EC20; B-score at 10 µM; 310,000 tested, 0.45% active;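 active = B-score, a plate-corrected calcium signal, over three deviations above library mean, with baseline fluorescence within five deviations of library mean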;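 note: RGS4 expression induced by doxycycline in cells with stable M3 receptor; B-score is computed from the integrated fluorescence ratio over baseline after carbachol; higher B-score means a larger calcium signal and so more RGS4 inhibition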
Target sequence (P49798 whole entry, looked up): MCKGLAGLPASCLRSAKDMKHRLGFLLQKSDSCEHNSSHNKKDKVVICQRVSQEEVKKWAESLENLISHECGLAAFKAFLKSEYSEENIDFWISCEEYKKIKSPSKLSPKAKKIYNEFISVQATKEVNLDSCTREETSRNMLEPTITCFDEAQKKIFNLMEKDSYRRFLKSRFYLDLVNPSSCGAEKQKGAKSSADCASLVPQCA
MrgX1 antag: antagonists of human MrgX1 receptor, primary screen, HEK293 cells, Fluo-4 calcium flux; Mas-related G-protein coupled receptor member X1 (Homo sapiens), Q96LB2; BAM8-22 antagonism; active compounds read low; B-score at 10 µM; 310,000 tested, 1.3% active;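 active = calcium-response B-score plate-corrected more than 3 library SD below zero, starting fluorescence within 5 deviations, no agonist response on first addition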;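 note: peak minus trough fluorescence over baseline after final BAM8-22 challenge near maximal dose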
MrgX1 allo act: positive allosteric modulators of MrgX1, primary screen, HEK293 cells, Fluo-4 calcium flux; Mas-related G-protein coupled receptor member X1 (Homo sapiens), Q96LB2; FDSS; active compounds read high; B-score at 10 µM; 310,000 tested, 0.63% active;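 active = plate-corrected calcium response at least 3 library SD above typical, normal starting fluorescence, not activating the receptor alone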;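 note: compound read alongside a low EC10 to EC30 dose of BAM8-22 agonist; peak minus trough fluorescence over baseline measured at the second addition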
RGS4 inh valid: enhanced carbachol calcium response, M3R/RGS4 cells, RGS4 inhibitor project, cell-based, validation screen, HEK293 M3R/RGS4, calcium flux; shares compounds with RGS4 block; carbachol calcium Fluo-4 fluorescence; carbachol added at its EC20; 0 = buffer wells, 100 = carbachol control; calcium response, % at 10 µM; 1,700 tested, 65% active; AID 492999, 2010;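 active = duplicate-averaged calcium response above the buffer-only control mean plus 5 SD of those controls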;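 note: integrated fluorescence ratio F max minus min over baseline F0; higher response in RGS4-induced cells means RGS4 inhibition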
M3R Ca ctr: carbachol calcium response in non-induced M3R cells, confirmation, counter-screen for RGS4 inhibitor project, cell-based, HEK293 M3R | shares compounds with RGS4 block | carbachol calcium Fluo-4; submaximal (EC20) carbachol stimulus; buffer wells 0%, carbachol control wells 100% | 1,900 tested, 20% active | AID 493000, 2010 | activity (percent), % at 10 µM; call rule not given here;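 note: RGS4 induction absent so cells express M3R without RGS4; higher means more calcium signal and flags a non-specific hit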
M3R basal Ca ctr: signal in non-induced cells without carbachol, RGS4 inhibitor counter-screen; shares compounds with RGS4 block; HEK293 M3R/RGS4 non-induced, Fluo-4 calcium, no carbachol; normalised: buffer wells 0%, carbachol wells 100%; calcium response (agonist-mode artifact), % at 10 µM; 1,900 tested, 22% active;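 active = duplicate-averaged calcium rise in uninduced cells above buffer wells' mean plus 5 SD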
* hit, by the source's call; i = inactive; · = no result given. An excerpt weighted towards active compounds, which were near 3.5% of everything screened.

SMILES	MrgX1 ag	RGS4 act	RGS4 block	MrgX1 antag	MrgX1 allo act	RGS4 inh valid	M3R Ca ctr	M3R basal Ca ctr
CS(=O)(=O)N(CC(=O)NCc1ccccc1Cl)c1cccc([N+](=O)[O-])c1	i	i	i	i	i	·	·	·
CCC(=O)N1CCc2cc(S(=O)(=O)CCC(=O)Nc3ccc(C)cn3)ccc21	i	i	i	i	i	·	·	·
COc1cccc(C(=O)N2CCN(CCCc3ccccc3)CC2)c1OC	i	·	·	i	i	·	·	·
CC1Cc2ccccc2N1Cc1nc2scc(-c3cccs3)c2c(=O)[nH]1 (centres undefined)	i	i	9.3*	i	i	i	i	i
CCCCn1c(N)c(N(CC(C)C)C(=O)c2cccc(-n3cnnn3)c2)c(=O)[nH]c1=O	i	i	i	i	i	·	·	·
CCn1c2ccccc2c2cc(/C=N/NC(=O)c3cc(O)cc(O)c3)ccc21	i	i	9*	i	i	42%*	31%*	i
COc1ccc(C(=O)Nc2nnc(-c3ccccc3)o2)cc1OC	i	i	i	i	i	·	·	·
O=C(NCc1ccc(F)cc1)c1ccc(S(=O)(=O)Nc2cccc(C(F)(F)F)c2)cc1	i	i	5.2*	i	i	16%*	i	18%*
O=C(NC1CCS(=O)(=O)C1)c1cccnc1 (centres undefined)	i	i	i	i	i	·	·	·
Cc1ccc(S(=O)(=O)N2CCC(C(=O)NC3CCCC3)CC2)cc1Cl	i	i	i	i	i	·	·	·
Cc1cc(C)c(S(=O)(=O)Cc2ccccc2)c(Cl)n1	i	i	i	i	i	·	·	·
O=c1[nH]c(/C=C/c2ccccc2Cl)c([N+](=O)[O-])c(=O)[nH]1	i	i	10*	i	i	44%*	42%*	i
COc1ccc(N2CCN(c3nc(-c4cccs4)nc4ccccc34)CC2)cc1	i	i	i	i	i	·	·	·
COc1ccc(/C=C2\SC(=O)N(CC(=O)NC3C=CS(=O)(=O)C3)C2=O)cc1 (centres undefined)	i	i	i	i	i	·	·	·
COc1ccc2cc(C3C(C#N)=C(N)OC(C)=C3C(C)=O)c(Cl)nc2c1 (centres undefined)	i	i	5.6*	i	i	32%*	i	i
O=C(CN1C(=O)S/C(=C\C=C\c2ccccc2)C1=O)Nc1ccc(O)cc1	i	i	i	i	i	i	i	7.5%*
COc1ccc(Br)cc1S(=O)(=O)n1nc(C)cc1C	i	i	i	i	i	·	·	·
Cc1cccc(-c2cc(C(=O)N/N=C/c3cccnc3)c3ccccc3n2)c1	i	i	i	i	i	·	·	·
Cc1ccc2cc(/C=C/C(=O)c3ccco3)c(Cl)nc2c1	i	i	6*	i	i	i	39%*	i
CC(NS(=O)(=O)c1ccc(OCC(=O)NCc2cccnc2)cc1)c1ccccc1 (centres undefined)	i	i	i	i	i	·	·	·
O=C(Nc1ccc(Oc2ccc(NC(=O)C3CCCO3)cc2)cc1)C1CCCO1 (centres undefined)	i	i	i	i	i	·	·	·
O=c1c2ccccc2nc(N/N=C/c2c(O)ccc3ccccc23)n1O	i	i	8.4*	i	i	40%*	44%*	i
CC(C)(C)c1ccc(C(=O)N2CCCC2)s1	i	i	i	i	i	·	·	·
CC(C)c1nc(SCC(=O)Nc2ccc(C(=O)O)cc2)c2c3c(sc2n1)CCCC3	i	i	4.7*	i	i	13%*	i	i
Cc1cc(Cl)ccc1N(CC(=O)N=Nc1c(O)[nH]c2ccccc12)S(C)(=O)=O	i	i	4.9*	i	i	5.5%*	i	i
SMILES	MrgX1 ag	RGS4 act	RGS4 block	MrgX1 antag	MrgX1 allo act	RGS4 inh valid	M3R Ca ctr	M3R basal Ca ctr
COc1cccc(NC(=O)CNC(=O)c2ccc(F)cc2)c1	i	·	·	i	i	·	·	·
CCOc1ccc(C(=O)Nc2nnc(NC(=S)Nc3ccccc3)s2)cc1	i	i	4.9*	i	i	10%*	i	i
COC(=O)NC1CCC(NC(=O)OC)CC1 (centres undefined)	i	i	i	i	i	·	·	·
O=C(NNS(=O)(=O)c1ccc([N+](=O)[O-])cc1)c1ccc([N+](=O)[O-])cc1	i	i	i	i	i	·	·	·
CN=c1sc(C(=O)Nc2cccc(Cl)c2)cc(=O)n1C	i	i	28*	i	i	14%*	i	23%*
O=C(O)CC(Cc1ccc(Cl)cc1)C(=O)Nc1cc(Cl)ccc1Cl (centres undefined)	i	i	i	i	i	·	·	·
COc1ccc(N(CC(=O)Nc2cc(OC)ccc2OC)S(C)(=O)=O)cc1	i	i	i	i	i	·	·	·
COC(=O)c1cn(C(=O)c2ccc(OC)cc2)c2ccccc12	i	i	i	i	i	·	·	·
CCCCCN(C(=O)CCC(=O)OCC(=O)N1C(C)CCCC1C)c1c(N)n(CCCC)c(=O)[nH]c1=O (centres undefined)	i	i	i	i	i	·	·	·
S=C(Nc1ccccc1)Nc1nc2ccccc2n1CCOc1ccc(Cl)cc1	i	i	6.2*	i	i	16%*	34%*	i
CCC(Cc1ccccc1)NC(=O)C1CCN(S(=O)(=O)c2ccc3c(c2)CC(C)N3C(C)=O)CC1 (centres undefined)	i	i	i	i	i	·	·	·
OCCOCCn1c(C(CO)Nc2nc(-c3cccc(Br)c3)cs2)nc2ccccc21 (centres undefined)	i	i	i	i	i	·	i	7.5%*
O=[N+]([O-])/C=C/c1cn(Cc2ccc(F)cc2)c2ccccc12	i	i	6*	i	7.4*	42%*	i	68%*
Cc1ccc(Nc2nc(N)nc(CCl)n2)cc1	i	i	4.7*	i	i	7.0%*	i	i
N#CCSc1nnc(-c2ccc3c(c2)OCO3)o1	i	i	i	i	i	·	·	·

Screening data from PubChem BioAssay.
